Changes are numbered by the printed parent chain.
Legend:
[1] = system: T1, Oleandomycin glycosyltransferase (Streptomyces antibioticus), Q53685 [P67T]; experiment: Activity of Streptomyces antibioticus OleD P67T mutant assessed as as rate of glucoside formation measured as nanomoles of product formed per minute per mg of enzyme
T1 sequence (whole entry): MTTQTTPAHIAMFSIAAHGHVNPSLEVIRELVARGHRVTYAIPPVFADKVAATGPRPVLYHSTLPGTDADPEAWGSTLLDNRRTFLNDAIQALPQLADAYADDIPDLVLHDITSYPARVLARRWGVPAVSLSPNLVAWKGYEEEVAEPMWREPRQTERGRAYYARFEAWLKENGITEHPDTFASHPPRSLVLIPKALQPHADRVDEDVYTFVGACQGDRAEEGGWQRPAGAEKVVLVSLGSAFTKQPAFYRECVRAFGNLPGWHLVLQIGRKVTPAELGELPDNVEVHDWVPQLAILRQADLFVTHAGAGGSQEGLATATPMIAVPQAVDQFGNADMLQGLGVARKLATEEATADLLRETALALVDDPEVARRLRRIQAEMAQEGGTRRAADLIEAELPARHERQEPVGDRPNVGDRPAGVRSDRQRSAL

[2] = molecular target: T2, Oleandomycin glycosyltransferase (Streptomyces antibioticus) (UniProt Q53685); experiment: Activity of Streptomyces antibioticus wild-type OleD assessed as conversion rate of compound to produce glucoside 3 using NDP sugar donor UDP-6-thio-glucose after 3 hrs by HPLC
T2 sequence (whole entry): T1 sequence (whole entry) with T67P
Summary of the method: (§1)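 End-point donor-specificity assay with purified OleD enzyme. Percentage conversion was read after 3 h. Quenched reactions were run by reverse-phase C18 HPLC with a 10–90% CH3CN gradient in 0.1% formic acid/H2O over 20 min at 1 ml min–1, with detection at 254 nm. Products were identified by LC-MS, by comparison to standards where available, and by fluorescence.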

[3] = system: T3, Oleandomycin glycosyltransferase (Streptomyces antibioticus), Q53685 [P67T,S132F,A242V]; experiment: Activity of Streptomyces antibioticus OleD P67T/S132F/A242V mutant assessed as conversion rate of compound to produce glucoside 3 using NDP sugar UDP-xylose after 3 hrs by HPLC; summary of the method: as §1
T3 sequence (whole entry): T1 sequence (whole entry) with S132F, A242V

[4] = system: T1, Oleandomycin glycosyltransferase (Streptomyces antibioticus), Q53685 [P67T]; experiment: Activity of Streptomyces antibioticus OleD P67T mutant assessed as conversion rate of compound to produce glucoside 3 using NDP sugar donor UDP-6-azido-glucose after 3 hrs by HPLC; summary of the method: as §1
[5] = molecular target: T2, Oleandomycin glycosyltransferase (Streptomyces antibioticus); experiment: Activity at Streptomyces antibioticus wild-type OleD assessed as as rate of glucoside formation measured as nanomoles of product formed per minute per mg of enzyme
[6] = system: T3, Oleandomycin glycosyltransferase (Streptomyces antibioticus), Q53685 [P67T,S132F,A242V]; experiment: Activity of Streptomyces antibioticus OleD P67T/S132F/A242V mutant assessed as conversion rate of compound to produce glucoside 3 using NDP sugar […] after 3 hrs by HPLC; summary of the method: as §1
[7] = system: T3, Oleandomycin glycosyltransferase (Streptomyces antibioticus), Q53685 [P67T,S132F,A242V]; experiment: Activity of Streptomyces antibioticus OleD P67T/S132F/A242V mutant assessed as conversion rate of compound to produce glucoside 3 using NDP sugar donor UDP-4-amino-6-deoxy-glucose after 3 hrs by HPLC; summary of the method: as §1
[8] = system: T4, Oleandomycin glycosyltransferase (Streptomyces antibioticus), Q53685 [A242V]; experiment: Activity of Streptomyces antibioticus OleD A242V mutant assessed as conversion rate of compound to produce glucoside 3 using NDP sugar donor UDP-xylose after 3 hrs by HPLC; summary of the method: as §1
T4 sequence (whole entry): T1 sequence (whole entry) with T67P, A242V

[9] = system: T3, Oleandomycin glycosyltransferase (Streptomyces antibioticus), Q53685 [P67T,S132F,A242V]; experiment: Activity of Streptomyces antibioticus OleD P67T/S132F/A242V mutant assessed as conversion rate of compound to produce glucoside 3 using NDP sugar donor-UDP-4,6-dideoxyglucose after 3 hrs by HPLC; summary of the method: as §1

Cc1cc(=O)oc2cc(O)ccc12
Activity [1]: 15.7 nmol/min
Activity [2]: 1%
Activity [3]: 31%
Activity [4]: 2%
Activity [5]: 2.5 nmol/min
Activity [6]: 21%
Activity [7]: 47%
Activity [8]: 2%
Activity [9]: 45%

Reference: ChEMBL document CHEMBL1221207, “Expanding the promiscuity of a natural-product glycosyltransferase by directed evolution” (Nat Chem Biol, 2007)
